We go through three compounds from PMC5346068 (ACS infectious diseases, 2017).

Values after ≈ are worked out from the molar mass of the structure shown. “Also recorded” adds a separate entry of the source. Where only a bound is given, the exact number is not on record here.

Data set [1] concerns T. b. brucei (GVR 35 strain). Description: Murine CNS infection model. The class given is in vivo, mouse. The conditions noted are these: tail blood; for mice with no detectable parasitemia, day 28: 1 at 20 mg/kg/day days 21-25, Berenil single 40 mg/kg day 21. An outline of the steps: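 Mice were infected on day 0 with T. b. brucei GVR 35, in two groups of 5, and checked for parasitemia on day 14. The control group got a single 40 mg/kg Berenil dose on day 21, then vehicle (DMSO in PBS) on days 22–25. The treated group got test compound at 20 mg/kg/day on days 21–25 and again on days 28–32. Tail blood was examined on days 14, 28, 35, 39 and 43.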

Another data set deals with T. brucei. Description: T. brucei in vitro growth inhibition. The data set is classed as cell-based. Particulars: Trypanosoma brucei, read-out: T. brucei EC50.
Data set [2] in a line: MRC5-SV2 human lung cell toxicity. The data set is classed as cell-based. The conditions noted are these: MRC5-SV2 human lung cells.
The nature of the next data set: Aqueous solubility. The data set is classed as physicochemical.
A short description of data set [3]: Human plasma protein binding. The class given is in vitro ADME.
Data set [4] in a line: Human liver microsome clearance. The class given is in vitro ADME. The conditions noted are these: liver microsomes. A general note: Liver microsomes are a subcellular fraction often used to study metabolism.
A further data set is described as follows: Rat hepatocyte clearance. The data set is classed as in vitro ADME. Particulars: rat hepatocytes.
The nature of another data set: logD 7.4. The class given is physicochemical. Particulars: pH 7.4.
Data set [5] can be described thus: Mouse plasma and brain pharmacokinetics. Particulars: female, BALB/c, brain, ip, 10 mg/kg. The data set is classed as in vivo, female BALB/c mice. An outline of the steps: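 Female BALB/c mice received a single intraperitoneal 10 mg/kg dose of test compound. Drug levels were measured in plasma and brain, and the brain-to-plasma ratio and brain concentration were taken at the 24 h time point.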

The next data set concerns the target T1, T. brucei MetRS (Trypanosoma brucei brucei, UniProt Q38C91).
T1 sequence (Q38C91 1-773): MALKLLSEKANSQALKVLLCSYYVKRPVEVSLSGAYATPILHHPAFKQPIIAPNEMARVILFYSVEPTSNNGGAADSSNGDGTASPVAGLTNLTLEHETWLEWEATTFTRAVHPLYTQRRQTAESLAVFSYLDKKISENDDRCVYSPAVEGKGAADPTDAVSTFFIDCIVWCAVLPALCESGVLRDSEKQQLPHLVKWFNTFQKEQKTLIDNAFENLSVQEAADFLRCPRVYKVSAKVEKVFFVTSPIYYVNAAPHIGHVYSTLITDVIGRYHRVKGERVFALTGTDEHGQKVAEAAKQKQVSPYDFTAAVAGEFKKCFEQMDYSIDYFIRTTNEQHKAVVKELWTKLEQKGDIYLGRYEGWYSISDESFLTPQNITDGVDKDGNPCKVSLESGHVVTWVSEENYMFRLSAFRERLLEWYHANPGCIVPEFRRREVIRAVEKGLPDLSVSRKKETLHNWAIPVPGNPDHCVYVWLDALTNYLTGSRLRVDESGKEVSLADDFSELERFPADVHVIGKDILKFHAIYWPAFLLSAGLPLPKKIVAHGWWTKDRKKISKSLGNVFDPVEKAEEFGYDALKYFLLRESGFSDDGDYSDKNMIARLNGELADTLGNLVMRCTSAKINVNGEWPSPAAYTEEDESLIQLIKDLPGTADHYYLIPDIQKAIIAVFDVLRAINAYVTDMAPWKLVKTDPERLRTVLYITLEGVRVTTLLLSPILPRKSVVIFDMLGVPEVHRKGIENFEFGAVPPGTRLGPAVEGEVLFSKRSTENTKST
Description: T. brucei MetRS inhibition assay. The data set is classed as biochemical.

A further data set relates to wild-type T. brucei. Description: Wild-type T. brucei growth inhibition assay. Particulars: Trypanosoma brucei, read-out: WT EC50. The data set is classed as cell-based.
The test system of the next data set is 1433-resistant T. brucei. The experiment in a line: microbe, parasite or virus in culture. Particulars: for EC50: Trypanosoma brucei, read-out: 1433 resistant EC50; for 1433 resistant EC50 / WT EC50: fold shift resistant vs wild-type. The class given is cell-based, Trypanosoma brucei.
In a further data set the test system is T. brucei rhodesiense. The conditions noted are these: T. brucei rhodesiense mouse model of HAT; cited from earlier work.

In the case of `CC(=O)NCC(=O)O.CC(=O)NCC(=O)O.N=C(N)c1ccc(N=NNc2ccc(C(=N)N)cc2)cc1` [Berenil], in data set [1], the “mice with no detectable parasitemia, day 28” value is on record as “no detectable levels of parasitemia” and the “parasitemia, day 39” value was “no detectable levels of parasitemia”. Also, the “mice showing a relapse, day 43” value in [1] (day 43, group of 5 mice) came out at 2.
What is called EC50 is the concentration that produces a half-maximal response. The term solubility denotes the concentration that dissolves in the medium under given conditions. Higher therefore signals a readily soluble substance. Broadly, the fraction unbound is free concentration divided by total concentration. By microsomal CLint is commonly meant the capacity of the preparation to metabolise the compound, expressed as a volume cleared per time. A higher microsomal CLint goes with faster metabolism. For orientation: logD means the decadic logarithm of the distribution of all forms, ionised or not, between an organic phase and buffer at a given pH. A lower logD goes with a more hydrophilic compound. For orientation: IC50 means the concentration needed to halve the response being measured. Read a high IC50 as weaker potency in that assay. `OCCn1c(CNCCCNc2nc3ccccc3[nH]2)cc2c(Cl)cc(Cl)cc21` [Compound 1, 2-(2-(((3-((1H–Benzo[d]imidazol-2-yl)amino)propyl)amino)methyl)-4,6-dichloro-1H–indol-1-yl)ethan-1-ol]: the EC50 in the data set with T. brucei came out at 0.96 nM; in data set [2], 12000 nM; with wild-type T. brucei, 0.13 ± 0.01 nM; with 1433-resistant T. brucei, 14 ± 1 nM. The same compound came in with a solubility in “Aqueous solubility” of 6.33 µM (≈ 2.74 µg/mL). This compound came in with a fraction unbound in data set [3] of less than 0.001. The compound further yielded a microsomal CLint in data set [4] of 24 µL/min/mg. In addition, in “Rat hepatocyte clearance”, the “Rat Hepatocyte Clint” value is 24.9 µL/min/10^6. In addition, the logD in the data set “logD 7.4” stood at 4. Moreover, the concentration at 24 h in data set [5] was 31.6 ng/g. In addition, the “mice with no detectable parasitemia, day 28” value in data set [1] is reported as 3/5. Moreover, the “parasitemia, day 39” value in data set [1] is “full relapse of parasites in the blood”. In addition, the IC50 against T. brucei MetRS is less than 25 nM. Moreover, the “1433 resistant EC50 / WT EC50” value in the data set with 1433-resistant T. brucei is recorded as 108. For the same compound, the “efficacy in bloodstream infection mouse model” value in the data set with T. brucei rhodesiense is on record as “cured a bloodstream infection”.
As to `N=C(N)c1ccc(OCCCCCOc2ccc(C(=N)N)cc2)cc1` [Pentamidine, reference compound], the “T. brucei MetRS inhibition” value on T. brucei MetRS (up to 10 µM) is listed as “no T. brucei MetRS inhibition; also recorded: does not inhibit T. brucei MetRS”. Further, in the data set on wild-type T. brucei, the EC50 came out at 1.5 ± 0.2 nM. In the data set on 1433-resistant T. brucei, the EC50 amounted to 1.1 ± 0.1 nM and the “1433 resistant EC50 / WT EC50” value turned out to be 0.73.
